As usually defined, the pKi is the negative decadic logarithm of the Ki, by convention in mol/L. A word on the Ki: it is the equilibrium dissociation constant of an inhibitor or competing ligand from its target. A low value points to tighter binding.

Assay [1] addresses 5-hydroxytryptamine receptor 1B (Rattus norvegicus, UniProt P28564). The assay can be described thus: Binding affinity towards 5-hydroxytryptamine 1B receptor in rat was determined using 50 uL of [125I]ICYP in binding assay. Put shortly: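 [125I]ICYP at 150 pM final, in Tris/CaCl2/pargyline medium with 60 µM (-)-isoproterenol to block β-adrenergic sites. 15 min at 37 °C; ice-cold phosphate dilution, GF/B filtration, gamma counting. Nonspecific binding with 10 µM 5-HT.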

In assay [2] the target is Serotonin 2 (5-HT2) receptor (Rattus norvegicus, UniProt P30994+P08909+P14842). The assay can be described thus: Binding affinity towards serotonin 5-hydroxytryptamine 2 receptor of rat determined using 0.5 nM of [3H]ketanserin in binding assay. It counts as protein assay. The method, boiled down:
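0.5 nM [3H]ketanserin in the same buffer, no CaCl2 or pargyline; 15 min at 37 °C; filtration and scintillation counting. Nonspecific binding with 10 µM methysergide. IC50 read graphically and converted to apparent Ki (Cheng-Prusoff).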

Assay [3] addresses T1, Adrenergic receptor alpha-1 (Rattus norvegicus, UniProt P15823+P23944+P43140).
T1 sequence (P15823 whole entry): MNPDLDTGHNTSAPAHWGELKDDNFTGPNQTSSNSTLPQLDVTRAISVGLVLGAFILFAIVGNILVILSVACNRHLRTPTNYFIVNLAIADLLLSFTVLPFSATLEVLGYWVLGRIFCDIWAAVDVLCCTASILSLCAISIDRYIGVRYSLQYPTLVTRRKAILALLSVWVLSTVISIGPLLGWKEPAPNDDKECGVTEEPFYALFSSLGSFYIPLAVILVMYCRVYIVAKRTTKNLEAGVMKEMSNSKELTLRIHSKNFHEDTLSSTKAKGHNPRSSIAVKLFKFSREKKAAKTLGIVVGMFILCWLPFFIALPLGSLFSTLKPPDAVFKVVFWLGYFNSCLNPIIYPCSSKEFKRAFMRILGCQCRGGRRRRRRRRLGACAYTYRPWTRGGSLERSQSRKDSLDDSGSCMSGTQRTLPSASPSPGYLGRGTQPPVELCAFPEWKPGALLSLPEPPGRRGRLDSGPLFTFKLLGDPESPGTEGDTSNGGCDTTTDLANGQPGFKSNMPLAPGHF
T1 sequence (P23944 whole entry): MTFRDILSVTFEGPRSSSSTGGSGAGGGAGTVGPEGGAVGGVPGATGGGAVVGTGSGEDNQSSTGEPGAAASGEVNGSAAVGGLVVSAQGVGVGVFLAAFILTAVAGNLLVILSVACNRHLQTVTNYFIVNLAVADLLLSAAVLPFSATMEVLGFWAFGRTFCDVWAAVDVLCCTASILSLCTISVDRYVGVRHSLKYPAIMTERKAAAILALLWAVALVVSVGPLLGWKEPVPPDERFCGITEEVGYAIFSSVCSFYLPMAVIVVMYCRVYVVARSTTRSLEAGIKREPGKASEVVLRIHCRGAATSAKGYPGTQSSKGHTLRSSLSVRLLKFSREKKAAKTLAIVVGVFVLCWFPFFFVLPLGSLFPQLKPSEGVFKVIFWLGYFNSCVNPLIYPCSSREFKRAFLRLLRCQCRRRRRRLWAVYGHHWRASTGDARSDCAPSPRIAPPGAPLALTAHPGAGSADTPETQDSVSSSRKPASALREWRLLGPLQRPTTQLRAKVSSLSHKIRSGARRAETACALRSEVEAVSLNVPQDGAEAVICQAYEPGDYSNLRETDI
T1 sequence (P43140 whole entry): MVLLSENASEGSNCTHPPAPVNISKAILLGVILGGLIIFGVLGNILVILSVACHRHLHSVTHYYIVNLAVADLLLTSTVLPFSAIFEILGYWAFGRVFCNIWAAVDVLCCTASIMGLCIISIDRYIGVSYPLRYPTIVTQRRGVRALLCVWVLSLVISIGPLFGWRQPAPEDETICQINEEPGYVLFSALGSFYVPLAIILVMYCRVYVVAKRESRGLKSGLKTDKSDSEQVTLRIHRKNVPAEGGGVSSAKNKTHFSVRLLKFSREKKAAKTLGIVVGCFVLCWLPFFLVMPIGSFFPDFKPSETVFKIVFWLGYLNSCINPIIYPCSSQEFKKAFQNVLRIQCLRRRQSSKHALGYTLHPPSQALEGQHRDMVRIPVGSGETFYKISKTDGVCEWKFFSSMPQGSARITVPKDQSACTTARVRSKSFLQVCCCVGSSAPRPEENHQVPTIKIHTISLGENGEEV
The assay can be described thus: Binding affinity against alpha-1 adrenergic receptor of rat was determined using 0.5 nM of [3H]WB-4101 in binding assay. It is filed as protein assay. The method, boiled down: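 Washed rat cerebral cortex membranes at 10 mg wet tissue/mL, under the 8-OH-DPAT assay conditions (Tris/CaCl2/pargyline, pH 7.4, 15 min, 37 °C, filtration). Final [3H]WB4101 0.5 nM, with 1 µM 5-HT added to mask 5-HT1A sites. Nonspecific binding with 1 µM prazosin. Apparent Ki from graphical IC50 via Cheng-Prusoff.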

Assay [4] addresses T2, 5-hydroxytryptamine receptor 1A (Rattus norvegicus, UniProt P19327).
T2 sequence (P19327 whole entry): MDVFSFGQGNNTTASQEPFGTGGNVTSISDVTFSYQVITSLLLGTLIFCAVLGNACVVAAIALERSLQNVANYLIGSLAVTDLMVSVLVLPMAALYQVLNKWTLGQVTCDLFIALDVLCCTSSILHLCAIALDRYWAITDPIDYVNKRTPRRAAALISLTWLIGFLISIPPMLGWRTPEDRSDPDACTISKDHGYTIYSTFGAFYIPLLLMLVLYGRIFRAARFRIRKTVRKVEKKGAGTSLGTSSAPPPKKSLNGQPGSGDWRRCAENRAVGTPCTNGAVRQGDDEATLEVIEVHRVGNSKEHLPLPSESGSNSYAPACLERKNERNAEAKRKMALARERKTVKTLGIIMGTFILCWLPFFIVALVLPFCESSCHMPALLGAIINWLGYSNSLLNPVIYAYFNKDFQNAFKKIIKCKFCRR
The assay can be described thus: Binding affinity against 5-hydroxytryptamine 1A receptor of rat was determined using [3H]8-OH-DPAT in binding assay. The method, boiled down:
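Rat (male Sprague-Dawley) cerebral cortex membranes, washed 4 times with a 10 min 37 °C preincubation, 10 mg wet tissue/mL. 1 nM [3H]-8-OH-DPAT in 50 mM Tris, 3 mM CaCl2, pargyline, pH 7.4; 15 min, 37 °C; filtration on PEI-treated GF/B filters, scintillation counting. Nonspecific binding with 10 µM 5-HT. IC50 read graphically and converted to apparent Ki (Cheng-Prusoff).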

Another assay addresses D(2) dopamine receptor (Rattus norvegicus, UniProt P61169). The assay can be described thus: Binding affinity against Dopamine receptor D2 of rat was determined using 2 nM of [3H]sulpiride in binding assay. The method, boiled down:
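Striatal membranes from male Sprague-Dawley rats in Tris buffer with 108 mM NaCl, 4.7 mM KCl, 1.3 mM CaCl2, pH 7.4, 4 mg wet tissue/mL. Final [3H]sulpiride 2 nM; incubated 20 min at 37 °C, then vacuum filtration. Specific binding defined with 1 µM spiperone. IC50 read graphically and converted to apparent Ki (Cheng-Prusoff).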

pKi: −log10 of the molar value. Where only a bound is given, the exact number is not on record here.

Sequence of D(2) dopamine receptor (P61169 whole entry): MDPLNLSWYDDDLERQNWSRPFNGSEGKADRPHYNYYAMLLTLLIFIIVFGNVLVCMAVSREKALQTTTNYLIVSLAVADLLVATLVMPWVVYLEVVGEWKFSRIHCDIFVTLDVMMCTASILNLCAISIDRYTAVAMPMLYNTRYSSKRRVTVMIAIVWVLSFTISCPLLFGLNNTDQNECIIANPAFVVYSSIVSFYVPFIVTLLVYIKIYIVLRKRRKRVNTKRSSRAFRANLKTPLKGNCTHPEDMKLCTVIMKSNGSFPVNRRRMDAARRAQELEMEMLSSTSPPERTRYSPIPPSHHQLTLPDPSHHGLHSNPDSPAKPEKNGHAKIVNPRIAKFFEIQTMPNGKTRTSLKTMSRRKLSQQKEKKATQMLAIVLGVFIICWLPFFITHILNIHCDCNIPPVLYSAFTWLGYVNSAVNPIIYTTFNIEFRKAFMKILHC
Sequence of 5-hydroxytryptamine receptor 1B (P28564 whole entry): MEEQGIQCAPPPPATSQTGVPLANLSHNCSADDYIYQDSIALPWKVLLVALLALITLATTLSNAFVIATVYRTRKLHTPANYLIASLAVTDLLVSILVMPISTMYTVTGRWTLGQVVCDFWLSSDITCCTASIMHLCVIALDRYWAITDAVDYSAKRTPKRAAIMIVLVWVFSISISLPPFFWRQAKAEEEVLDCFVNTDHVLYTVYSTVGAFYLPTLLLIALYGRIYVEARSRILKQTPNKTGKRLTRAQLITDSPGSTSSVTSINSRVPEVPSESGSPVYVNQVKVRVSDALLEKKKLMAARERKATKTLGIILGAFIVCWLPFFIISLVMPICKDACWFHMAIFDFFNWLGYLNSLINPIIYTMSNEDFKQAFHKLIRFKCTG

For the compound `O=C1NCN(c2ccccc2)C12CCN(CC1COc3ccccc3O1)CC2` (stereo in doubt; (+)) [SPIROXATRINE], the pKi was < 5.00 in assay [1], 7.68 in assay [4] and 8.84 on D(2) dopamine receptor. For the same compound, the Ki in assay [2] was determined as 858 nM; in assay [3], 1050 nM.
In the case of `O=C1NCN(c2ccccc2)C12CCN(CC1COc3ccccc3O1)CC2` (stereo in doubt; (-)) [SPIROXATRINE], the values for the pKi (in assay [1]; in assay [4]; at D(2) dopamine receptor) were < 5.00, 8.72 and 9.66, respectively. Further, the Ki amounted to 113 nM in assay [2] and 149 nM in assay [3].

The values are drawn from ChEMBL document CHEMBL1123980, “Serotonergic properties of spiroxatrine enantiomers” (J Med Chem, 1988).
